Data published in ChEMBL document CHEMBL2157880, “Synthesis, antimycobacterial and antibacterial activity of ciprofloxacin derivatives containing a N-substituted benzyl moiety” (2012).
In brackets after ≈: the same amount, converted by molar mass.

How the values were obtained:
Assay type in all cases: functional
Enterococcus faecium [1] = assay: Antibacterial activity against Enterococcus faecium 10-6 after 18 to 24 hrs by NCCLS method
Procedure, shortened: (§1)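 Standard NCCLS (M100-S11) MIC testing against Gram-positive and Gram-negative strains. Plates were incubated at 35 °C for 18–24 h. The MIC was read as the lowest concentration giving complete inhibition of visible bacterial growth.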

[2] = system: Mycobacterium tuberculosis; assay: Antimycobacterial activity against Mycobacterium tuberculosis H37Rv ATCC 27294 by microplate alamar blue assay
Procedure, shortened: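 Microplate Alamar Blue fluorescence assay on strain H37Rv ATCC 27294. MIC was the lowest concentration cutting fluorescence by ≥90% against the mean of replicate bacterium-only controls.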

Escherichia coli [3] = assay: Antibacterial activity against extended spectrum beta-lactamases producing Escherichia coli 10-4 after 18 to 24 hrs by NCCLS method; procedure, shortened: as §1
Klebsiella pneumoniae [4] = assay: Antibacterial activity against extended spectrum beta-lactamases producing Klebsiella pneumoniae 10-3 after 18 to 24 hrs by NCCLS method; procedure, shortened: as §1
[5] = system: Staphylococcus epidermidis; assay: Antibacterial activity against methicillin-sensitive Staphylococcus epidermidis 10-11 after 18 to 24 hrs by NCCLS method; procedure, shortened: as §1
Staphylococcus aureus [6] = assay: Antibacterial activity against methicillin-sensitive Staphylococcus aureus 10-13 after 18 to 24 hrs by NCCLS method; procedure, shortened: as §1
Klebsiella pneumoniae [7] = assay: Antibacterial activity against extended spectrum beta-lactamases producing Klebsiella pneumoniae 10-2 after 18 to 24 hrs by NCCLS method; procedure, shortened: as §1
Klebsiella pneumoniae [8] = assay: Antibacterial activity against extended spectrum beta-lactamases producing Klebsiella pneumoniae 10-1 after 18 to 24 hrs by NCCLS method; procedure, shortened: as §1
Pseudomonas aeruginosa [9] = assay: Antibacterial activity against Pseudomonas aeruginosa 10-5 after 18 to 24 hrs by NCCLS method; procedure, shortened: as §1
Escherichia coli [10] = assay: Antibacterial activity against Escherichia coli 10-2 after 18 to 24 hrs by NCCLS method; procedure, shortened: as §1
Pseudomonas aeruginosa [11] = assay: Antibacterial activity against Pseudomonas aeruginosa 10-18 after 18 to 24 hrs by NCCLS method; procedure, shortened: as §1
Pseudomonas aeruginosa [12] = assay: Antibacterial activity against Pseudomonas aeruginosa 10-15 after 18 to 24 hrs by NCCLS method; procedure, shortened: as §1
Staphylococcus aureus [13] = assay: Antibacterial activity against methicillin-sensitive Staphylococcus aureus 10-14 after 18 to 24 hrs by NCCLS method; procedure, shortened: as §1
Enterococcus faecalis [14] = assay: Antibacterial activity against Enterococcus faecalis 10-6 after 18 to 24 hrs by NCCLS method; procedure, shortened: as §1
Escherichia coli [15] = assay: Antibacterial activity against Escherichia coli 10-3 after 18 to 24 hrs by NCCLS method; procedure, shortened: as §1
Escherichia coli [16] = assay: Antibacterial activity against extended spectrum beta-lactamases producing Escherichia coli 10-2 after 18 to 24 hrs by NCCLS method; procedure, shortened: as §1
Pseudomonas aeruginosa [17] = assay: Antibacterial activity against Pseudomonas aeruginosa 10-9 after 18 to 24 hrs by NCCLS method; procedure, shortened: as §1
Streptococcus pneumoniae [18] = assay: Antibacterial activity against Streptococcus pneumoniae 10-6 after 18 to 24 hrs by NCCLS method; procedure, shortened: as §1
[19] = system: Staphylococcus epidermidis; assay: Antibacterial activity against methicillin-resistant Staphylococcus epidermidis 10-13 after 18 to 24 hrs by NCCLS method
Procedure, shortened: (§2)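 Incubated at 35 °C for 18–24 h under NCCLS (M100-S11) standards. MIC was read as the lowest concentration giving complete inhibition of visible bacterial growth.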

Escherichia coli [20] = assay: Antibacterial activity against Escherichia coli 10-1 after 18 to 24 hrs by NCCLS method; procedure, shortened: as §1
Streptococcus pneumoniae [21] = assay: Antibacterial activity against Streptococcus pneumoniae 10-1 after 18 to 24 hrs by NCCLS method; procedure, shortened: as §1
Enterococcus faecalis [22] = assay: Antibacterial activity against Enterococcus faecalis 10-5 after 18 to 24 hrs by NCCLS method; procedure, shortened: as §1
Staphylococcus aureus [23] = assay: Antibacterial activity against methicillin-resistant Staphylococcus aureus 10-15 after 18 to 24 hrs by NCCLS method; procedure, shortened: as §2
Enterococcus faecalis [24] = assay: Antibacterial activity against Enterococcus faecalis 10-7 after 18 to 24 hrs by NCCLS method; procedure, shortened: as §1
Klebsiella pneumoniae [25] = assay: Antibacterial activity against Klebsiella pneumoniae 10-4 after 18 to 24 hrs by NCCLS method; procedure, shortened: as §1
Staphylococcus aureus [26] = assay: Antibacterial activity against methicillin-sensitive Staphylococcus aureus 10-11 after 18 to 24 hrs by NCCLS method; procedure, shortened: as §1
Pseudomonas aeruginosa [27] = assay: Antibacterial activity against Pseudomonas aeruginosa 10-20 after 18 to 24 hrs by NCCLS method; procedure, shortened: as §1
Staphylococcus aureus [28] = assay: Antibacterial activity against Staphylococcus aureus ATCC 2592 after 18 to 24 hrs by NCCLS method; procedure, shortened: as §1
[29] = system: Staphylococcus epidermidis; assay: Antibacterial activity against methicillin-sensitive Staphylococcus epidermidis 10-15 after 18 to 24 hrs by NCCLS method; procedure, shortened: as §2
Escherichia coli [30] = assay: Antibacterial activity against Escherichia coli ATCC 25922 after 18 to 24 hrs by NCCLS method; procedure, shortened: as §1
Escherichia coli [31] = assay: Antibacterial activity against extended spectrum beta-lactamases producing Escherichia coli 10-3 after 18 to 24 hrs by NCCLS method; procedure, shortened: as §1
Pseudomonas aeruginosa [32] = assay: Antibacterial activity against Pseudomonas aeruginosa 10-12 after 18 to 24 hrs by NCCLS method; procedure, shortened: as §1
Klebsiella pneumoniae [33] = assay: Antibacterial activity against Klebsiella pneumoniae 10-2 after 18 to 24 hrs by NCCLS method; procedure, shortened: as §1
Staphylococcus aureus [34] = assay: Antibacterial activity against methicillin-resistant Staphylococcus aureus 10-11 after 18 to 24 hrs by NCCLS method; procedure, shortened: as §2
Staphylococcus aureus [35] = assay: Antibacterial activity against methicillin-resistant Staphylococcus aureus 10-13 after 18 to 24 hrs by NCCLS method; procedure, shortened: as §2
[36] = system: Staphylococcus epidermidis; assay: Antibacterial activity against methicillin-resistant Staphylococcus epidermidis 10-10 after 18 to 24 hrs by NCCLS method; procedure, shortened: as §2
Enterococcus faecium [37] = assay: Antibacterial activity against Enterococcus faecium 10-9 after 18 to 24 hrs by NCCLS method; procedure, shortened: as §1
Klebsiella pneumoniae [38] = assay: Antibacterial activity against Klebsiella pneumoniae 10-3 after 18 to 24 hrs by NCCLS method; procedure, shortened: as §1

Row | SMILES | MIC (Enterococcus faecium [1]) [µg/mL] | MIC [2] [µg/mL] | MIC (Klebsiella pneumoniae [4]) [µg/mL] | MIC [5] [µg/mL] | MIC (Staphylococcus aureus [6]) [µg/mL] | MIC (Klebsiella pneumoniae [7]) [µg/mL] | MIC (Klebsiella pneumoniae [8]) [µg/mL] | MIC (Pseudomonas aeruginosa [11]) [µg/mL] | MIC (Staphylococcus aureus [13]) [µg/mL] | MIC (Enterococcus faecalis [14]) [µg/mL] | MIC (Streptococcus pneumoniae [18]) [µg/mL] | MIC [19] [µg/mL] | MIC (Streptococcus pneumoniae [21]) [µg/mL] | MIC (Enterococcus faecalis [22]) [µg/mL] | MIC (Enterococcus faecalis [24]) [µg/mL] | MIC (Klebsiella pneumoniae [25]) [µg/mL] | MIC (Staphylococcus aureus [26]) [µg/mL] | MIC (Staphylococcus aureus [28]) [µg/mL] | MIC [29] [µg/mL] | MIC (Klebsiella pneumoniae [33]) [µg/mL] | further results
1 | O=C(O)c1cn(C2CC2)c2cc(N3CCN(Cc4ccc5c(c4)OCCO5)CC3)c(F)cc2c1=O | 2 (≈ 4.17 µM) | 2 (≈ 4.17 µM) | > 128 | 0.5 (≈ 1.04 µM) | 0.25 (≈ 0.521 µM) | > 128 | > 128 | 16 (≈ 33.4 µM) | 0.5 (≈ 1.04 µM) | 32 (≈ 66.7 µM) | 32 (≈ 66.7 µM) | 16 (≈ 33.4 µM) | 1 (≈ 2.09 µM) | 4 (≈ 8.34 µM) | 32 (≈ 66.7 µM) | > 128 | 0.25 (≈ 0.521 µM) | 0.125 (≈ 0.261 µM) | 8 (≈ 16.7 µM) | > 128 | MIC (Escherichia coli [3]): 128 µg/mL (≈ 267 µM); MIC (Pseudomonas aeruginosa [9]): 16 µg/mL (≈ 33.4 µM); MIC (Escherichia coli [10]): 128 µg/mL (≈ 267 µM); MIC (Pseudomonas aeruginosa [12]): 32 µg/mL (≈ 66.7 µM); MIC (Escherichia coli [15]): 16 µg/mL (≈ 33.4 µM); MIC (Escherichia coli [16]): > 128 µg/mL; MIC (Pseudomonas aeruginosa [17]): 64 µg/mL (≈ 133 µM); MIC (Escherichia coli [20]): > 128 µg/mL; MIC (Staphylococcus aureus [23]): 4 µg/mL (≈ 8.34 µM); MIC (Pseudomonas aeruginosa [27]): 32 µg/mL (≈ 66.7 µM); MIC (Escherichia coli [30]): 0.125 µg/mL (≈ 0.261 µM); MIC (Escherichia coli [31]): > 128 µg/mL; MIC (Pseudomonas aeruginosa [32]): 16 µg/mL (≈ 33.4 µM); MIC (Staphylococcus aureus [34]): 16 µg/mL (≈ 33.4 µM); MIC (Staphylococcus aureus [35]): 16 µg/mL (≈ 33.4 µM); MIC [36]: 8 µg/mL (≈ 16.7 µM); MIC (Enterococcus faecium [37]): 32 µg/mL (≈ 66.7 µM); MIC (Klebsiella pneumoniae [38]): 8 µg/mL (≈ 16.7 µM)
2 | O=C(O)c1cn(C2CC2)c2cc(N3CCNCC3)c(F)cc2c1=O [CIPROFLOXACIN] | 1 (≈ 3.02 µM) | 0.5 (≈ 1.51 µM) | 32 (≈ 96.6 µM) | 0.5 (≈ 1.51 µM) | 0.5 (≈ 1.51 µM) | 32 (≈ 96.6 µM) | 32 (≈ 96.6 µM) | 1 (≈ 3.02 µM) | 0.5 (≈ 1.51 µM) | 64 (≈ 193 µM) | 32 (≈ 96.6 µM) | 16 (≈ 48.3 µM) | 2 (≈ 6.04 µM) | 8 (≈ 24.1 µM) | 16 (≈ 48.3 µM) | 32 (≈ 96.6 µM) | 0.5 (≈ 1.51 µM) | 0.25 (≈ 0.754 µM) | 8 (≈ 24.1 µM) | 32 (≈ 96.6 µM) | MIC (Staphylococcus aureus [34]): 32 µg/mL (≈ 96.6 µM); MIC (Staphylococcus aureus [35]): 128 µg/mL (≈ 386 µM); MIC [36]: 8 µg/mL (≈ 24.1 µM); MIC (Enterococcus faecium [37]): 16 µg/mL (≈ 48.3 µM); MIC (Klebsiella pneumoniae [38]): 0.25 µg/mL (≈ 0.754 µM)
